The list is not random: actives were taken first. Their share in the collection is about 4.3%.
PREPL inhibitor – PREPL enzyme inhibitors, primary screen, biochemical, fluorescence polarization; inhibition, % at 5.96 µM; hit rate 0.68% among 320,000; Prolyl endopeptidase-like (Homo sapiens), Q4J6C6; recombinant PREPL, fluorescence polarization activity-based probe; in the data active = inhibition above about 43%
SUMO HTRF inh – inhibitors of in vitro SUMOylation cascade, primary screen, biochemical, HTRF, uHTS | hit rate 0.36% among 290,000 | SUMO-conjugating enzyme UBC9 (Homo sapiens), P63279 | HTRF SUMOylation assay, SAE1/SAE2 + UBC9 | inhibition, % at 35 µM; in the data active = inhibition above about 50%, passing the limit was not always enough; inconclusive = no clear call, values can overlap the other calls
ALR inh – inhibitors of human ALR sulfhydryl oxidase, primary screen, biochemical, H2O2 detection, HRP-luminol luminescence, single point; AID 485317, 2010; purified ALR, DTT oxidation; inhibition, % (test concentration not listed); hit rate 3.8% among 290,000; FAD-linked sulfhydryl oxidase ALR (Homo sapiens), P55789;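 active = mean replicate inhibition above about 79%, with every replicate also reaching it, limit read from the data; inconclusive = only one of the two criteria met; inactive = mean below limit and not every replicate reaching it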
RBBP9 inh – human RBBP9 inhibitors, primary screen, biochemical, fluorescence polarization, FP-Rh probe, HTS | Serine hydrolase RBBP9 (Homo sapiens), O75884 | recombinant RBBP9 | inhibition, % at 7.94 µM | hit rate 0.2% among 220,000 | AID 1515, 2009;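 active = inhibition above the campaign mean of all tested compounds plus 3 SD, cut at about 14% in these data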
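Assay system: recombinant human RBBP9; Reagent: Serine-hydrolase probe FP-Rh, 375 nM pre-mixing; Doses: 7.94 µM single dose, 0.794% DMSO; Incubation: 30 min then 45 min, 25 °C; Detection: fluorescence polarization (mP), excitation 525 nm, emission 598 nm; Evaluation: percent inhibition from mP, scaled between DMSO and no-protein wells.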
UBC13 polyUb – UBC13 polyubiquitin chain formation inhibitors, primary screen, biochemical, TR-FRET, uHTS. inhibition, % at 20 µM. Ubiquitin-conjugating enzyme E2 N (Homo sapiens), P61088. hit rate 0.47% among 330,000. AID 485273, 2010; in the data active = inhibition above about 45%, passing the limit was not always enough; inconclusive = no clear call, values can overlap the other calls
Rin1 Abl inh – inhibitors of Rin1-Abl protein binding, primary screen, biochemical, TR-FRET | Tyrosine-protein kinase ABL1 (Homo sapiens) + Ras and Rab interactor 1 (Homo sapiens), … | inhibition, % at 7.35 µM | hit rate 0.4% among 360,000 | AID 588664, 2011; in the data active = inhibition above about 5%, passing the limit was not always enough
Of the large screens only hits and unclear results are named; the others gave an inactive call.

CC1Oc2ccccc2C=C1/C=N/Nc1ccc(C(=O)O)cc1 (stereo unspecified)	ALR inh 92
COc1cccc(-c2nc(CS(=O)(=O)CC(=O)NCCN3CCOCC3)c(C)o2)c1	ALR inh 99.0 (no result: RBBP9 inh)
O=C(NNc1ccccc1)c1ccccc1	none (no result: PREPL inhibitor, SUMO HTRF inh, ALR inh, RBBP9 inh, UBC13 polyUb)
COc1ccc(CCC(C)Nc2ccc(F)cc2)cc1 (stereo unspecified)	ALR inh 98
COC(=O)CCSCC(=O)Nc1ccc(C)c(S(=O)(=O)N2CCCCC2)c1	ALR inh 99
Cc1ccc(S(=O)(=O)Nc2ccc(O)c(Sc3ncn[nH]3)c2)cc1	ALR inh 99
CN(C)S(=O)(=O)N1CCN(c2ccccc2)CC1	ALR inh 79
Cc1ccc(Nc2c(-c3ccccc3)nc3cnccn23)cc1	ALR inh 98.3
CCOC(=O)c1nc(Nc2cc(Cl)ccc2OC)c2ccccc2n1	none (no result: RBBP9 inh)
CC(C)(C)NC(=O)C(Cc1ccccc1)NS(=O)(=O)c1ccc2c(c1)CCC(=O)N2 (stereo unspecified)	ALR inh 98
CCCn1cnc2cc(NCc3ccccc3O)ccc21	ALR inh 99 (no result: RBBP9 inh)
Cc1oc(-c2ccc(Cl)cc2)nc1CS(=O)CC(=O)NCc1ccccc1 (stereo unspecified)	ALR inh 99 (no result: RBBP9 inh)
COC(=O)c1c(-c2ccc(S(C)(=O)=O)cc2)sc2cc(OC)ccc12	UBC13 polyUb inconclusive (no result: SUMO HTRF inh, RBBP9 inh)
COc1ccc(NCCC(O)c2ccc(Cl)cc2)cc1 (stereo unspecified)	ALR inh 99 (no result: RBBP9 inh)
Cc1nc(C(N)=O)nc2ccccc12	none
CCNC(=S)Nc1ccc(S(=O)(=O)Nc2cc(C)nc(C)n2)cc1	none
COCCN(C(=O)CCc1nnc(CCc2c[nH]c3ccccc23)o1)C(C)C	none
FC(F)(F)c1ccc2c(c1)NCC1CCCN21 (stereo unspecified)	ALR inh 98
C=C1C(=O)O[C@@]23[C@H]1CC[C@@H](C)[C@@H]2CC[C@@]1(C)O[C@@H]31	none (no result: SUMO HTRF inh, RBBP9 inh)
CC(=O)N1c2ccc(S(=O)(=O)N3CCC(C(=O)Nc4ccc(C)cn4)CC3)cc2CC1C (stereo unspecified)	none (no result: RBBP9 inh)
O=C(NC1CCC(O)CC1)c1cccc2cccnc12 (stereo unspecified)	none (no result: ALR inh, RBBP9 inh)
O=C(NCc1ccco1)C1CCCN(c2nnc(-n3cccc3)s2)C1 (stereo unspecified)	none (no result: RBBP9 inh)
CCOC(=O)C1=C(COC(=O)CNC(=O)c2ccc(Cl)cc2Cl)NC(=O)NC1C (stereo unspecified)	none (no result: SUMO HTRF inh, RBBP9 inh)
CN(C)S(=O)(=O)c1cccc(NC(=S)Nc2ccc(Cl)cc2Cl)c1	ALR inh 99
COc1ccc(OC)c(S(=O)(=O)Nc2cccc(O)c2)c1	none (no result: SUMO HTRF inh, RBBP9 inh)
CN(C)CCn1c2c(c(SCC(=O)Nc3ccc4c(c3)OCCO4)nc1=O)CCCC2	ALR inh 96.8 (no result: SUMO HTRF inh, RBBP9 inh)
COc1ccc(CCNC(=O)CCNC(=O)c2ccc([N+](=O)[O-])cc2)cc1	none (no result: ALR inh, RBBP9 inh)
CC(C)NC(=O)c1ccc(NC(=O)CC2SC(N3CCCC3)=NC2=O)cc1 (stereo unspecified)	none (no result: SUMO HTRF inh, RBBP9 inh)
COc1cc(CC(C#N)(CO)c2nc3ccccc3[nH]2)ccc1OC(F)F (stereo unspecified)	none
Cn1cc(SCC(=O)N2CCOCC2)c2ccccc21	none (no result: ALR inh)
O=C(NCCCn1ccnc1)/C(=C/c1ccccc1)NC(=O)c1ccccc1	none
Cc1cc(SCC(=O)c2ccc(O)c(O)c2)nc2ccccc12	ALR inh 100
O=C(O)CC/C(=N\Nc1ccccc1[N+](=O)[O-])c1cccs1	ALR inh 98 (no result: RBBP9 inh)
O=C(O)c1ccccc1C(=O)Nc1ccc(Nc2ccc([N+](=O)[O-])cc2[N+](=O)[O-])cc1	ALR inh 96 (no result: RBBP9 inh)
Nn1c(SCC(=O)Nc2nccs2)nnc1-c1cccnc1	none (no result: SUMO HTRF inh, ALR inh, RBBP9 inh)
O=C(CSc1nccc2ccccc12)N1CCN(c2ccccn2)CC1	ALR inh 98
COc1ccc(C2SCC(=O)N2c2ccc(F)cc2)cc1 (stereo unspecified)	ALR inh 99 (no result: RBBP9 inh)
COc1ccc(CCn2c(S)nc3ccccc3c2=O)cc1	none (no result: ALR inh, RBBP9 inh)
C#CCOCCOCCOCCNc1nc(N2CCN(C(=O)CCCCCCCCCCNC(=O)[C@H](CCCCN)n3cc(C)nn3)CC2)nc(N2CCN(C(=O)CCCCCCCCCCNC(=O)[C@H](CCCCN)n3cc(CCCC(=O)O)nn3)CC2)n1	UBC13 polyUb 113.6 (no result: SUMO HTRF inh, RBBP9 inh)
Cc1cc(NC(=O)c2cccc(S(=O)(=O)Nc3cccc(C(=O)O)c3)c2)no1	none (no result: RBBP9 inh)
CCOc1ccccc1C(=O)N1CCN=C1SCc1cccnc1	ALR inh 99
Cc1cc(C)c(C)c(S(=O)(=O)N2C(=S)NC(=O)C2CC(C)C)c1C (stereo unspecified)	none (no result: ALR inh)
O=C(O/N=C/c1ccc2c(c1)OCO2)c1ccccc1Cl	PREPL inhibitor 55 (no result: ALR inh, Rin1 Abl inh)
CC(C)CN(CC(C)C)c1nnc(N)s1	ALR inh 98.8
COc1ccc(C2=C3C(=O)OCC3Cc3ncn(Cc4ccccc4)c32)cc1 (stereo unspecified)	none (no result: SUMO HTRF inh, RBBP9 inh)
COc1cccc(N2CCN(C(=O)c3cccc(NC4=NC5CS(=O)(=O)CC5S4)c3)CC2)c1 (stereo unspecified)	ALR inh 100 (no result: RBBP9 inh)
CCC(C)(C)NC(=O)C1CC(=O)N(CCc2ccc(F)cc2)C1 (stereo unspecified)	none (no result: RBBP9 inh)
Cc1ccc(-n2c(Cl)c(Cl)nc(Cl)c2=O)cc1	ALR inh 97 (no result: UBC13 polyUb)
CCOc1ccc(NC2CCCCC2NS(=O)(=O)c2ccccc2)cc1 (stereo unspecified)	ALR inh 92 (no result: RBBP9 inh)
COc1ccc(CCNCC2C(Oc3ccc(Cl)cc3)C(=O)N2c2ccccc2C)cc1OC (stereo unspecified)	none
COc1cccc(/C=N/n2c(-c3cc(C)[nH]n3)n[nH]c2=S)c1O	ALR inh 98
C#CCOCCOCCOCCNc1nc(N2CCN(C(=O)[C@H](CCC(=O)O)n3cc(C(N)CO)nn3)CC2)nc(N2CCN(C(=O)[C@H](Cc3cc4ccccc4[nH]3)n3cc(C(N)[C@H](C)CC)nn3)CC2)n1 (stereo partly specified)	none
CC(C)(C)NC(=O)C(c1ccc(-c2ccccc2)cc1)N(C[C@H]1CC[C@@H]([C@@H]2CC[C@H](CO)O2)O1)C(=O)c1ccccc1F (stereo partly specified)	none (no result: PREPL inhibitor, SUMO HTRF inh, ALR inh, RBBP9 inh, UBC13 polyUb)
c1coc(C2Nc3ccccc3C3OCCC23)c1 (stereo unspecified)	none
COc1cc(N=Nc2ccccc2C(=O)O)ccc1O	ALR inh 98
Cc1ccc(NC(=O)CSc2nccn2Cc2ccco2)c(C)c1	ALR inh inconclusive (no result: RBBP9 inh)
Nn1c(SCC(=O)Nc2ccc3c(c2)OCCO3)nncc1=O	ALR inh 89 (no result: RBBP9 inh)
COc1ccc(-c2nc(CS(=O)CC(=O)NCc3ccc(Cl)cc3)c(C)o2)cc1 (stereo unspecified)	ALR inh 99
O=C(c1cc(-c2cccnc2)nc2ccccc12)N1CCN(S(=O)(=O)c2ccc(Cl)s2)CC1	none (no result: PREPL inhibitor, SUMO HTRF inh, ALR inh, RBBP9 inh, UBC13 polyUb)
CCC(C)[C@H](N)c1nnc(SCC(=O)c2ccc(Cl)cc2)o1 (stereo partly specified)	ALR inh 98
C#CCOCCOCCOCCNc1nc(N2CCN(C(=O)[C@H](CCCCN)n3cc(C(N)[C@H](C)CC)nn3)CC2)nc(N2CCN(C(=O)[C@H](CCC(=O)O)n3cc(C(N)[C@H](C)CC)nn3)CC2)n1 (stereo partly specified)	none
CCOC(=O)c1ccc(NC(=O)CC2OCCN(CC)C2=O)cc1 (stereo unspecified)	ALR inh 86
COc1ccc(Cl)cc1NC(=S)NCCc1ccc(F)cc1	none (no result: PREPL inhibitor, RBBP9 inh)
COc1ccc(CSc2nc3ccccc3[nH]2)cc1	none
CC(NC(=S)NCCN1CCOCC1)C12CC3CC(CC(C3)C1)C2 (stereo unspecified)	none
COc1cc(C2OCC3C(c4ccc(OC5OC(CO)C(O)C(O)C5O)c(OC)c4)OCC23)ccc1O (stereo unspecified)	ALR inh 95
Cc1ccc(S(=O)(=O)NC(=O)Nc2ccc(C)cn2)cc1	none (no result: RBBP9 inh)
